Screening results: PubChem BioAssay, Broad Institute
RAD52 inh: blocks human RAD52 DNA annealing; AID 651710; recombinant RAD52 DNA annealing, FRET fluorescence; hit rate 0.46% among 360,000; inhibition, % at 18.7 µM; P43351;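 active means every replicate showing at least 50% inhibition; inconclusive means mean inhibition at least 50% but not in every replicate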
E-sel inducer: induces E-selectin expression in human endothelial cells; HUVEC E-selectin immunofluorescence imaging; normalized: neutral wells 0, TNF-alpha wells 100; activation, % at 7.58 µM; hit rate 0.37% among 260,000; AID 686992;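 active means mean E-selectin-positive cell signal at least 10% of the positive control, reached in at least 60% of replicates, without over 20% cell loss; inconclusive means no rule given, readout overlaps actives, possibly toxicity-flagged; inactive means the rest, including those meeting only one limit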
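System: HUVEC, human umbilical vein endothelial cells; quantity: 3,000 cells/well; buffer or medium: EGM-2 medium, gelatin-coated wells; dosing: single-point compound dose; detection: immunofluorescence imaging; evaluation: % PE-positive cells; benchmarks: TNF-alpha, DMSO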
RAD54 inh: inhibitors of human RAD54 branch migration. Q92698. inhibition, % at 10.4 µM. AID 602329. hit rate 0.14% among 360,000. RAD54 Holliday junction branch migration, FAM/BHQ fluorescence;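 active means mean normalized replicate activity at least 40 and at least half of replicates scoring 40 or more; inconclusive means only one of the two criteria met; inactive means mean below 40 and under half of replicates reaching 40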;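 further: 0% = median of neutral control wells and 100% = median of positive control wells; inhibitors cause a drop in the FAM fluorescence signal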
Target sequence (Q92698 whole entry, looked up): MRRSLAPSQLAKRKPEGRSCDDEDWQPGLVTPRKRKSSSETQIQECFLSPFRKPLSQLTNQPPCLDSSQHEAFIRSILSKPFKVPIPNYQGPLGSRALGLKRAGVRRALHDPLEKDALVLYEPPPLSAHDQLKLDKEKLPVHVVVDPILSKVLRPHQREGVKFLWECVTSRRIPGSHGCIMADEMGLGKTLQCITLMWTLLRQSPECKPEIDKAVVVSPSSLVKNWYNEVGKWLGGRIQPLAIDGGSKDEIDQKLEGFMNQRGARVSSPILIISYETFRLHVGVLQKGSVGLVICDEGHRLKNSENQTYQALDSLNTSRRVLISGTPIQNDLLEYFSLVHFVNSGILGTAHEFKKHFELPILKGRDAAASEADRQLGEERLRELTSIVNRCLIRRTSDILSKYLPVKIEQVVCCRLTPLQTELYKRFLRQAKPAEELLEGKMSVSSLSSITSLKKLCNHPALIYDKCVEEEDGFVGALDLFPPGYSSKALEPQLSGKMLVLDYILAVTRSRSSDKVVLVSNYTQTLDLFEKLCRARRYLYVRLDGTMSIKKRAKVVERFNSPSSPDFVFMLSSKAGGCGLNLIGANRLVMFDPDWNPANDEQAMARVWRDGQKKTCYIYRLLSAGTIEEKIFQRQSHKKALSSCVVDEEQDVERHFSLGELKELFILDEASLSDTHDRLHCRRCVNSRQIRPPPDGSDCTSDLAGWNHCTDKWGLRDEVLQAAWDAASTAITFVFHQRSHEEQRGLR
rRNA inh HTS: inhibitors of bacterial rRNA selective over humanized ribosomes; E. coli WT GFP vs humanized-ribosome RFP mutants, fluorescence, 24 h; hits give low values; DMSO median 0, no signal -100; GFP signal change (wild-type ribosome), % (concentration not given with the values); hit rate 1.6% among 350,000; AID 720706;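 active means significant combined selectivity score with lowered wild-type GFP, culture density cut under 30%, mutant RFP and density less affected; inactive means any of these conditions unmet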
PglD DTNB: inhibitors of Campylobacter jejuni PglD acetyltransferase; purified PglD enzyme, DTNB colorimetric CoA detection; inhibition, % at 12.5 µM; hit rate 0.098% among 360,000; in the data active means inhibition above about 16%, passing the limit was not always enough; inconclusive means no clear call, values can overlap the other calls
Xi reactivation: X-chromosome reactivation activator | hit rate 0.055% among 360,000 | XiGFP mouse fibroblasts, % GFP-positive cells imaging, 3 d; cells co-treated with 5-aza-dC sensitizer; scaled so ellipticine positive control = 100% | activation, % at 7.58 µM | AID 743238;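 active means mean normalized replicate activation at least 10% and every replicate at or above 10%; inconclusive means only one of the two criteria met; inactive means mean below 10% and not all replicates reach 10%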;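 further: 0% = median of on-plate neutral control wells and 100% = ellipticine 6 µM median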
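Schedule: 3 d treatment, 15 min room-temperature fixation; system: 68-5-11 XiGFP fibroblast line; buffer or medium: DMEM plus 5-aza-dC sensitizer; control set: ellipticine 6 µM positive control; compound: one concentration, pinned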
Numbers without * were called inactive; ? = inconclusive; nt = not tested or not shown; ! = a repeat was not active. Compounds with a hit are over-represented: about 2% of the library has one in this group of screens.

SMILES	RAD52 inh	E-sel inducer	RAD54 inh	rRNA inh HTS	PglD DTNB	Xi reactivation
CC(=O)Nc1ccc(NS(=O)(=O)c2cc(Cl)sc2Cl)cc1	-3	1	-6	-2	-4	0
COc1ccccc1NC(=O)N1CC[C@@H]2[C@H]1c1cc(-c3ccccc3)ccc1N(C)[C@@H]2CO	52*	0	17	-8	-3	0
C[C@@H]1CN([C@H](C)CO)C(=O)CCCn2cc(nn2)CO[C@@H]1CN(C)S(=O)(=O)c1ccc(Oc2ccccc2)nc1	5	1	nt	-1	nt	0
O=C(NC(=O)c1ccccc1)Nc1ccc(-c2cnco2)cc1	-15	0	-4	16	-7	0
O=C1OC2(c3ccccc31)c1ccccc1-c1ccccc12	1	0	-1	-8	-1	0
N#C[C@H]1[C@H](c2ccccc2)[C@H](CO)N1C(=O)CN1CCOCC1	-8	nt	9	nt	-1	nt
COc1ccc2c(=O)c3ccccc3oc2c1	-11	nt	-1	nt	2	nt
Fc1ccc(F)c(CN2[C@@H]3CNC[C@H]2C3c2ccc(-c3ccncc3)cc2)c1 (stereo partly specified)	81*!	0	nt	-2	nt	0
COc1ccc(S(=O)(=O)N(C)C[C@H]2Oc3ccc(NC(=O)NC(C)C)cc3CC(=O)N([C@@H](C)CO)C[C@H]2C)cc1	9	0	-6	3	-1	0
C[C@H](CO)N1C[C@H](C)[C@H](CN(C)CC2CC2)Oc2c(NC(=O)C3CC3)cccc2C1=O	13	64*	4	3	-11	0
C[C@@H]1CCCCO[C@@H](CN(C)S(=O)(=O)c2ccc(Cl)cc2)[C@H](C)CN([C@H](C)CO)C(=O)c2cc(NS(C)(=O)=O)ccc2O1	-34	0	0	-3	0	-1
CCCNC(=O)N1C[C@@H]2[C@H](c3ccccc31)[C@H](CO)N2C(=O)CN1CCOCC1	-12	0	-5	6	2	0
CCn1c(=O)c2cc(C(=O)NCCCOC)sc2c2ccccc21	6	53*	12	-16	4	0
Cc1noc(C)c1NC(=O)N(C)C[C@@H]1Oc2ccc(NS(=O)(=O)c3cccs3)cc2C(=O)N([C@@H](C)CO)C[C@H]1C	-1	-7	3	1	-1	0
CCN1CCN(c2cc(C)c3cc(NC(=O)CCC(=O)N4CCN(c5ccccc5)CC4)ccc3n2)CC1	19	0	7	-2	3	0
Cc1nc(N2CCN(c3ccccc3)CC2)nc2c1C(=O)CC(C)C2 (stereo unspecified)	-31	nt	-9	-33*	-2	nt
CO[C@@H]1CN(C)C(=O)c2ccc(NC(=O)c3nc4ccccc4s3)cc2OC[C@H](C)N(Cc2ccncc2)C[C@@H]1C	10	0	7	-29	2	-1
O=C(C[C@@H]1CC[C@@H](NC(=O)CN2CCOCC2)[C@@H](CO)O1)NCc1cccc(F)c1	5	-1	-4	-1	0	0
C[C@H](NC(=O)C[C@@H]1CC[C@H](NS(=O)(=O)c2cccc(F)c2)[C@H](CO)O1)c1ccccc1	9	0	8	-1	-3	1
CC(C)C(=O)N1CCN(c2cc(N3CCN(C)CC3)c(F)cc2[N+](=O)[O-])CC1	-5	10	nt	10	nt	0
CN(C)CC#Cc1ccc([C@@H]2[C@H](CO)N3CCCCN(C(=O)CN(C)C)C[C@@H]23)cc1	88*	0	-1	6	8	0
Cc1ccsc1CN(C)Cc1nc(C2CC2)no1	-10	513*	nt	1	nt	0
COc1ccc(NC(=O)N2C[C@@H](O)COC[C@H]3O[C@H](CC(=O)N4CCOCC4)CC[C@@H]32)cc1	-5	0	4	2	1	0
CCC(=O)NC(=S)Nc1ccc(NC(=O)c2ccccc2[N+](=O)[O-])cc1	3	nt	-4	-22*	-7	0
COc1ccc(CN2CCN(C(=O)c3cc(-c4cccnc4)nc4ccc(Cl)cc34)CC2)c(OC)c1OC	-20	nt	-3	-23*	-1	0
SMILES	RAD52 inh	E-sel inducer	RAD54 inh	rRNA inh HTS	PglD DTNB	Xi reactivation
C[C@@H]1CN([C@H](C)CO)C(=O)c2cc(NC(=O)Nc3cccc4ccccc34)ccc2O[C@@H]1CN(C)C(=O)Nc1ccc(F)cc1	-2	0	0	-1	1	0
Cc1ccc(OCC(=O)Nn2c(C)nc3ccccc3c2=O)c(C(C)C)c1	-12	nt	1	-22*	4	nt
COC(=O)CN1C(=S)N(c2ccc(F)cc2)C(=O)C1CC(=O)Nc1ccccc1 (stereo unspecified)	-15	6	-1	-6	0	0
CCN1C(=O)[C@H]2[C@@H](c3ccc(C)cc3)N3C(=O)N(c4ccc(C)cc4)C(=O)[C@@]3(Cc3ccc(Cl)cc3)[C@H]2C1=O	-1	0	5	-28*	3	0
NC(=NCCc1c[nH]c2ccccc12)NS(=O)(=O)c1ccc2ccccc2c1	nt	nt	nt	nt	nt	0
CCOC(=O)c1c(C)nc(C)c(C(=O)OCC)c1-c1ccccc1	-11	nt	nt	-41*	nt	nt
COc1ccc(NC(=O)CSc2nc(C)cc(C)n2)c([N+](=O)[O-])c1	-40	nt	nt	-19	nt	0
COc1cc(CN2[C@@H]3CNC[C@H]2C3c2ccc(-c3cccc(C)c3)cc2)cc(OC)c1 (stereo partly specified)	59*	0	nt	-10	nt	0
O=S(=O)(N[C@@H]1CC[C@@H](CCn2cc(-c3cccnc3)nn2)O[C@@H]1CO)c1ccc(Cl)cc1	-6	0	1	-5	5	0
CCOc1cc(N2CCOCC2)c(OCC)cc1NC(=O)c1ccc(S(=O)(=O)N2CC(C)OC(C)C2)cc1 (stereo unspecified)	-19	131*	1	4	3	0
COc1cc2cc(-c3ccc(O)cc3O)nc(C)c2cc1OC	-3	0	36	-21	5	0
Cc1cc(-c2onc3ccc(Cl)cc23)ccc1O	-268	nt	-8	-31*	1	0
COCCN(Cc1ccccc1)C(=O)c1cc(-c2ccc(OC)c(OC)c2)nc2ccccc12	-14	0	-6	-31*	nt	0
CN(C)c1cccc(C(=O)OCC(=O)N2CCc3ccccc3C2)c1	-11	nt	nt	-30*	nt	0
C[C@@H]1CN([C@H](C)CO)S(=O)(=O)c2ccc(Br)cc2O[C@H]1CN(C)C(=O)CC1CC1	12	0	-6	-8	2	0
Cc1ccc(S(=O)(=O)N2CCN(C(=O)c3ccccc3)C2C(C)C)cc1 (stereo unspecified)	-3	nt	9	-2	3	nt
O=C(c1cc(-c2ccc(Br)cc2)nc2ccccc12)N1CCC1	-29	1	-5	-25*	-3	0
